This is an account of results in ChEMBL document CHEMBL1287655, “Structure-activity relationship studies of acridones as potential antipsoriatic agents. 2. Synthesis and antiproliferative activity of 10-substituted hydroxy-10H-acridin-9-ones against human keratinocyte growth” (Eur J Med Chem, 2010).

Assay [1] relates to HaCaT. The assay can be described thus: Antiproliferative activity against human HaCaT cells assessed as dispersed cells after 48 hrs by phase-contrast microscopic analysis. The format is functional, cell-based. An outline of the steps: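 HaCaT keratinocytes (non-transformed human line) treated for 48 h, then dispersed cells counted by phase-contrast microscopy. Inhibition = (1 − test/control) × 100, from means of test (N = 3) versus control (N = 6–8). Significance by Student's t-test (P < 0.05). IC50 obtained by nonlinear regression.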

Assay [2] relates to HaCaT. Put plainly: Cytotoxicity against human HaCaT cells assessed as LDH release at 2 uM after 4 hrs by UV method. The format is functional. Put shortly: (§1)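 HaCaT cells exposed to test compound for 4 h at 37 °C. Extracellular LDH activity measured by UV method with pyruvate and NADH and reported in mU/mL (N = 3, SD < 10%). Vehicle control was 0.2% DMSO in culture medium. Brij 35 with ultrasound served as positive control. Significance versus vehicle at P < 0.05.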

For assay [3], the system named is Radical scavenging activity. Put plainly: Antioxidant activity assessed as DPPH free radical scavenging activity. The format is functional. An outline of the steps:
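Cell-free DPPH radical interaction: compound effect on DPPH absorbance read at 520 nm. Percent interaction = (1 − test absorbance/control absorbance) × 100, from mean of N = 3 versus control N = 8. EC50 is the concentration giving 50% decrease in DPPH absorbance. NDGA and α-tocopherol served as positive controls.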

In assay [4] the test system is HaCaT. The assay can be described thus: Cytotoxicity against human HaCaT cells assessed as LDH release at 2 uM after 4 hrs by UV method relative to control. The format is functional. Put shortly: as §1

The structures appear in SMILES notation. pEC50, pIC50: −log10 of the molar value. A value given as a limit tells only on which side of the number the result lay.

For the compound `COc1cc(O)c2c(=O)c3ccccc3n(C)c2c1`, the pIC50 in the assay with HaCaT [1] is below 4.30.
The same measure, in the same setting: for `CCn1c2ccccc2c(=O)c2c(O)cc(O)cc21` the value was below 4.30.
Take `Cn1c2ccccc2c(=O)c2c(O)cc(O)cc21`: the pIC50 with HaCaT [1] is 6.22. Moreover, the Activity in the assay on HaCaT [2] came to 74.3 mU/ml. Also, the pEC50 in assay [3] was below 3.30.
For `Cn1c2ccccc2c(=O)c2c(O)cccc21`, in the assay on HaCaT [1], the pIC50 is below 4.30.
Regarding `COc1cccc2c1c(=O)c1ccccc1n2C`, the pIC50 in the assay on HaCaT [1] was below 4.30.
In the case of `CCn1c2ccccc2c(=O)c2c(O)cccc21`, the pIC50 with HaCaT [1] is below 4.30.
On the same count and under the same terms, under `CCCn1c2ccccc2c(=O)c2c(O)cccc21` stands below 4.30; under `CCCn1c2ccccc2c(=O)c2c(O)cc(O)cc21`, below 4.30.
With `Cn1c2ccccc2c(=O)c2ccccc21`, the pIC50 with HaCaT [1] was 4.41.
The same measure, in the same setting: for `Cc1cccc2c1c(=O)c1c(O)cc(O)cc1n2C` the value was below 4.30.
On to `COc1ccc(CCn2c3ccccc3c(=O)c3c(O)cccc32)cc1`, for which, in the assay on HaCaT [1], the negative logarithm of the IC50 (pIC50) was 5.20. Moreover, in the assay on HaCaT [2], the Activity is recorded as 74.6 mU/ml. In addition, the pEC50 in assay [3] was below 3.30.
With `COc1ccc(CCn2c3ccccc3c(=O)c3c(O)cccc32)cc1OC`, in the assay on HaCaT [1], the pIC50 was 5.15. Also, in assay [3], the pEC50 is below 3.30.
For the compound `COc1cc(CCn2c3ccccc3c(=O)c3c(O)cccc32)cc(OC)c1OC`, in the assay on HaCaT [1], the pIC50 was 4.34.
Turning to `O=c1c2ccccc2n(CCCc2ccccc2)c2cccc(O)c12`, the pIC50 with HaCaT [1] was below 4.30.
The same measure, in the same setting: for `O=c1c2ccccc2n(CCCCc2ccccc2)c2cccc(O)c12` the value was below 4.30.
For `CCOc1cc(O)c2c(=O)c3ccccc3n(CC)c2c1`, the pIC50 in the assay on HaCaT [1] was below 4.30.
For the compound `O=c1c2ccccc2n(Cc2ccccc2)c2cc(O)cc(O)c12`, the pIC50 with HaCaT [1] was 5.43. The Activity in the assay with HaCaT [2] stood at 76.8 mU/ml. Moreover, the pEC50 in assay [3] was below 3.30.
On to `O=c1c2ccccc2n(Cc2ccccc2)c2cc(OCc3ccccc3)cc(O)c12`, for which the pIC50 with HaCaT [1] was below 4.30.
Take `O=c1c2ccccc2n(CCCc2ccccc2)c2cc(O)cc(O)c12`: in the assay with HaCaT [1], the pIC50 is 4.39.
On to `COc1ccc(Cn2c3ccccc3c(=O)c3ccccc32)cc1OC`, for which the pIC50 in the assay on HaCaT [1] was below 4.30. The pEC50 in assay [3] was below 3.30.
Regarding `CC(=O)CC(=O)n1c2ccccc2c(=O)c2ccccc21`, in the assay on HaCaT [1], the pIC50 is 4.56.
In the case of `CC(=O)CC(=O)n1c2ccccc2c(=O)c2c(O)cccc21`, the pIC50 with HaCaT [1] was 5.48. Moreover, the Activity with HaCaT [2] is on record as 74 mU/ml. Moreover, the pEC50 in assay [3] was below 3.30.
The matching figures for `O=c1c2ccccc2n(Cc2ccccc2)c2cccc(O)c12`: 5.60, 74.9 mU/ml and below 3.30.
The matching figures for `O=c1c2ccccc2n(Cc2ccccc2)c2cccc(OCc3ccccc3)c12`: 5.12, 72.1 mU/ml and below 3.30.
In the case of `O=c1c2ccccc2n(Cc2ccccc2)c2ccc(Cc3ccccc3)c(O)c12`, the pIC50 with HaCaT [1] was 4.89.
Take `O=c1c2ccccc2n(Cc2ccc([N+](=O)[O-])cc2)c2cccc(O)c12`: in the assay with HaCaT [1], the pIC50 was 5.74. Further, the Activity with HaCaT [4] is 86.7 mU/ml. The pEC50 in assay [3] is below 3.30.
`O=c1c2ccccc2n(CCc2ccccc2)c2cccc(O)c12`: the pIC50 with HaCaT [1] is 4.38.
`O=c1c2ccccc2n(CCc2ccc(O)cc2)c2cccc(O)c12`: the pIC50 with HaCaT [1] was 4.70. Also, in assay [3], the pEC50 was below 3.30.
On to `O=c1c2ccccc2[nH]c2cc(O)cc(O)c12`, for which the pEC50 in assay [3] is below 3.30.
In the case of `O=c1c2ccccc2[nH]c2cccc(O)c12`, in the assay with HaCaT [1], the pIC50 was below 4.30. In addition, in assay [3], the negative-log EC50 (pEC50) was below 3.30.
On to `O=c1c2ccccc2n(Cc2ccccc2)c2ccccc12`, for which the pIC50 in the assay with HaCaT [1] was below 4.30.
Take `O=c1c2ccccc2[nH]c2ccccc12` [ACRIDONE]: the pIC50 with HaCaT [1] is below 4.30.
With `COc1cc2c(c3c1c(=O)c1ccccc1n3C)C=CC(C)(C)O2` [ACRONINE], in the assay on HaCaT [1], the pIC50 is 5.49. The Activity with HaCaT [2] is given as 70.4 mU/ml. The pEC50 in assay [3] is below 3.30.
With `O=C1c2c(O)cccc2Cc2cccc(O)c21` [ANTHRALIN], the Activity in the assay with HaCaT [4] was determined as 122.8 mU/ml. The pEC50 in assay [3] was 4.78.
